What is called Ki is the dissociation constant of the complex between target and ligand, obtained from inhibition or displacement. High values mean a looser hold on the target, low ones a stronger hold on the target.

This assay addresses T1, Tetanus toxin (Clostridium tetani (strain Massachusetts / E88), UniProt P04958).
T1 sequence (P04958 whole entry): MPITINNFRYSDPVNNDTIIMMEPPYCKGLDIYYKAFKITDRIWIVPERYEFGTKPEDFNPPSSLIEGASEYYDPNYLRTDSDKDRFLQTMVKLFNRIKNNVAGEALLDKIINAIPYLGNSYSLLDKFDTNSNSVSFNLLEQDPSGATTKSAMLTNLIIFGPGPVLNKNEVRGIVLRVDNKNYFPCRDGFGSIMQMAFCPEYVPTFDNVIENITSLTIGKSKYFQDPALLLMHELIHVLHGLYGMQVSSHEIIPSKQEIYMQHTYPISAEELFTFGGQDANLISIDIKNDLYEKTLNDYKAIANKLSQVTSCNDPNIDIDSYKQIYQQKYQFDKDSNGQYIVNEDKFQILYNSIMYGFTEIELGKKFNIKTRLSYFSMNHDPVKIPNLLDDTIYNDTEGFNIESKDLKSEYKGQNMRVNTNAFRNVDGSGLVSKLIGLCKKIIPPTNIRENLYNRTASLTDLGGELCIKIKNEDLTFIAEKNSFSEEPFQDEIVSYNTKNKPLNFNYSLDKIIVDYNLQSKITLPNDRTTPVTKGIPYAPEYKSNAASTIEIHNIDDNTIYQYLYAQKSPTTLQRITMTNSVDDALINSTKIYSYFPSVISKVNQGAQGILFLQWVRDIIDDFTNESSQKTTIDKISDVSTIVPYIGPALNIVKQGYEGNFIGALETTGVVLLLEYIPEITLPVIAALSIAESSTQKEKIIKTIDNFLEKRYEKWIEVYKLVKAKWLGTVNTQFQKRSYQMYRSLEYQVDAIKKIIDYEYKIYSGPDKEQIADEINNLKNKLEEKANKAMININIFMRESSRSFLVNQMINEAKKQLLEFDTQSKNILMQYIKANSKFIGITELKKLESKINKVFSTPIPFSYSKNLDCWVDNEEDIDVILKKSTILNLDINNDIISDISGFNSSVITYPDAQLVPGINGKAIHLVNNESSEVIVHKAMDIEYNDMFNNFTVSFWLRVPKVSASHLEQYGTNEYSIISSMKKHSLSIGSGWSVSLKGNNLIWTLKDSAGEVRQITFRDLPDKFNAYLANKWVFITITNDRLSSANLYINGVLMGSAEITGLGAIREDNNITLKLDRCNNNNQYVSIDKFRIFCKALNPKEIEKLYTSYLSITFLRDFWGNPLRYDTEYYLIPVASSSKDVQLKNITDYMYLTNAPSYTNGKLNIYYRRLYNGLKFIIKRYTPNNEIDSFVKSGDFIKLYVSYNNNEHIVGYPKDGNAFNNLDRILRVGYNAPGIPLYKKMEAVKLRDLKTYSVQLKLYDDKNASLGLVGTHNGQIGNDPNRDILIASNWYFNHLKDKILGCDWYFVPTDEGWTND
Description: Inhibition of tetanus neurotoxin (TeNt). The method, boiled down: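 TeNt metallopeptidase activity on the fluorescent substrate [Pya⁸⁸]S39-88 (40, 50, 66, 100, 200 μM) in 20 mM Hepes pH 7.4, 100 mM NaCl, 0.1 mM DTT at 37 °C. Inhibitor absent or at 1, 10, 33, 100 μM. Rate read by RP-HPLC as the appearance of fluorescent product [Pya⁸⁸]S77-88. Lineweaver–Burk analysis; mean of three independent experiments in triplicate.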
In the case of `N[C@@H](CCS(N)(=O)=O)[C@@H](S)C(=O)N[C@@H](Cc1ccc(O)cc1)C(=O)N[C@@H](Cc1c[nH]cn1)C(=O)O`, the affinity corresponds to a Ki of 5 µM. For the compound `N[C@@H](CCS(N)(=O)=O)[C@@H](S)C(=O)N[C@@H](Cc1ccc(O)cc1)C(=O)N[C@@H](Cc1cnc[nH]1)C(=O)NCc1ccccc1`, the Ki worked out at 3.9 µM. This Ki and that of the compound before are within 1.5-fold of each other. For `NC(=O)CC[C@@H](N)CS` the value was 250 µM; for `N[C@@H](CS)CCS(N)(=O)=O`, 100 µM; for `N[C@@H](CCS(N)(=O)=O)[C@H](S)C(=O)N[C@@H](Cc1ccc(O)cc1)C(=O)N[C@@H](Cc1c[nH]cn1)C(=O)O`, 15 µM.

For `N[C@@H](CCS(N)(=O)=O)[C@H](S)C(=O)N[C@@H](Cc1ccc(O)cc1)C(=O)N[C@@H](Cc1c[nH]cn1)C(=O)NCc1ccccc1`, the inhibitory constant (Ki) was determined as 6.8 µM.

`NC(CS)c1cccc(S(N)(=O)=O)c1` (stereo not drawn) registered a Ki of 35 µM. This Ki is about 5.1-fold higher than that of the compound before. For the compound `N[C@@H](c1cccc(S(N)(=O)=O)c1)[C@@H](S)C(=O)N[C@@H](Cc1ccc(O)cc1)C(=O)N[C@@H](Cc1c[nH]cn1)C(=O)NCc1ccccc1`, the inhibition constant Ki amounted to 3 µM. As to `N[C@H](c1cccc(S(N)(=O)=O)c1)[C@@H](S)C(=O)N[C@@H](Cc1ccc(O)cc1)C(=O)N[C@@H](Cc1c[nH]cn1)C(=O)NCc1ccccc1`, the affinity corresponds to a Ki of 6 µM. Take `N[C@@H](c1cccc(S(N)(=O)=O)c1)[C@H](S)C(=O)N[C@@H](Cc1ccc(O)cc1)C(=O)N[C@@H](Cc1c[nH]cn1)C(=O)NCc1ccccc1`: the affinity, expressed as Ki, was 9.6 µM. With `N[C@H](c1cccc(S(N)(=O)=O)c1)[C@H](S)C(=O)N[C@@H](Cc1ccc(O)cc1)C(=O)N[C@@H](Cc1c[nH]cn1)C(=O)NCc1ccccc1`, the Ki was 4 µM. This Ki is about 2.4-fold lower than that of the compound before. The result for `C[C@@H](O)[C@H](NC(=O)[C@H](CCC(=O)O)NC(=O)[C@@H](Cc1ccccc1)NC(=O)C(S)[C@@H](N)CCC(=O)ON)C(=O)O` (mixture of isomers) reads 100 µM. The compound `C[C@@H](O)[C@H](NC(=O)[C@H](CCC(=O)O)NC(=O)[C@@H](Cc1ccccc1)NC(=O)C(S)[C@@H](N)CCC(=O)ON)C(=O)N[C@@H](CO)C(=O)O` (mixture of isomers) had a Ki of 80 µM. The Ki values of the last two compounds are within 1.5-fold of each other.
